Screening data from PubChem BioAssay.
Sampled rows, rich in hits. Any-hit rate of the full collection: about 2.2%.
PHOSPHO1 block: PHOSPHO1 (human) inhibition; Q8TCT1; recombinant PHOSPHO1, absorbance phosphatase assay; inhibition, % at 13.3 µM; 1.1% of 290,000 active; in the data active = inhibition above about 60%
IMP-1 inh: inhibitors of Pseudomonas aeruginosa IMP-1 metallo-beta-lactamase; purified IMP-1, nitrocefin hydrolysis, epi-absorbance fluorescence; inhibition, % at 5.6 µM; 0.45% of 290,000 active;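 active = inhibition above the mean plus 3 SD of all compounds in the same screening run, cut at about 4.5% in these data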;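 also: 0% = IMP-1 with DMSO and 100% = DMSO wells lacking enzyme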
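Assay system: purified recombinant IMP-1 beta-lactamase. Input: IMP-1 0.2 nM before substrate addition. Buffer or medium: Zinc- and detergent-supplemented HEPES buffer, pH 7.1. Schedule: 25 °C, 15 min preincubation, 25 min reaction. Signal: Epi-absorbance fluorescence, 480 nm excitation, 530 nm emission. Evaluation: percent inhibition from optical density relative to buffer-blank wells.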
VIM-2 inh: blocks Pseudomonas aeruginosa VIM-2 metallo-beta-lactamase; inhibition, % at 5.6 µM; purified VIM-2, nitrocefin hydrolysis, epi-absorbance fluorescence; 0.89% of 290,000 active;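 active = inhibition above the mean of all tested compounds plus 3 SD, cutoff set per screening run, cut at about 7.5% in these data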;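 also: red hydrolysis product quenches plate fluorescence so inhibitors raise well fluorescence; 0% = enzyme with DMSO and 100% = DMSO without enzyme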
Yeast superoxide: lowers age-related superoxide in aged yeast cells; S. cerevisiae aged cells, superoxide DHE fluorescence; hits give low values; superoxide response (% of plate mean), % at 10 µM; 0.18% of 330,000 active; AID 2690;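 active = superoxide response under a set limit, about three screen SD below normal, cut at about 65% in these data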;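 also: yeast aged for seven days with compound at 30 °C before DHE staining; 100% = average MFI of all compound-treated wells on the plate with controls excluded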
PvdQ inh: blocks Pseudomonas aeruginosa PvdQ acylase activity. inhibition, % at 10 µM. purified PvdQ acylase, fluorescence plate reader. 0.063% of 340,000 active; in the data active = inhibition above about 30%, passing the limit was not always enough;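 also: 0% = vehicle neutral wells and 100% = reference inhibitor wells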
VIM-2 confirm: VIM-2 inhibition, confirmation assay. shares compounds with IMP-1 inh. purified VIM-2 enzyme, nitrocefin absorbance. inhibition, % at 5.6 µM. 73% of 200 active; in the data active = inhibition above about 8%;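 also: 0% = enzyme with vehicle and 100% = no enzyme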
TEM-1 counter: blocks E. coli TEM-1 beta-lactamase, VIM-2 IMP-1 counter-screen | shares compounds with IMP-1 inh | nitrocefin absorbance inhibition | inhibition, % at 5.6 µM | 50% of 200 active; in the data active = inhibition above about 0.66%
Target sequence (P62593 whole entry, looked up): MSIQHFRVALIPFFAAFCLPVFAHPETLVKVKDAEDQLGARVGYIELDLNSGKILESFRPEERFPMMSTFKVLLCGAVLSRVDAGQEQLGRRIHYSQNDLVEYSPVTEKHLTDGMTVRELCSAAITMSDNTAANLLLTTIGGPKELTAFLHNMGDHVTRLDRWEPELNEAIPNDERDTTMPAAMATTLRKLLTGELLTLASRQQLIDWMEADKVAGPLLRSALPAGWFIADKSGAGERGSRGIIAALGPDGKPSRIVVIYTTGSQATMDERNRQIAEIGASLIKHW
IMP-1 inh conf: confirmation of P. aeruginosa IMP-1 metallo-beta-lactamase inhibitors | shares compounds with IMP-1 inh | purified IMP-1 enzyme, absorbance substrate hydrolysis | inhibition, % at 5.6 µM | 60% of 200 active | AID 2189; in the data active = inhibition above about 4.9%;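 also: 0% = enzyme with vehicle and 100% = vehicle without enzyme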
Starred values were filed as active, the others as inactive.

Cc1ccc(NC(=O)c2ncn(CCCNCC3CCCO3)n2)cc1C (configuration not stated) was read as PvdQ inh -2.
Screening Cc1cc[n+](-c2nc([O-])sc2/C=N/Nc2ccc([N+](=O)[O-])cc2)cc1 returned PHOSPHO1 block 49, IMP-1 inh -3, VIM-2 inh -4, Yeast superoxide 110 and PvdQ inh -2.
For Cc1ccc(N2CC(C(=O)NCCC3=CCCCC3)CC2=O)cc1 (configuration not stated) the results were Yeast superoxide 100 and PvdQ inh -13.
CC(C)(CO)CNC(=O)CCc1nnc(C2(c3ccc(Cl)cc3)CCC2)o1 was read as PHOSPHO1 block 48, IMP-1 inh -3, VIM-2 inh -3, Yeast superoxide 94 and PvdQ inh -15.
For Nc1ccn(C2OC(COC(=O)C34CC5CC(CC(C5)C3)C4)C(O)C2O)c(=O)n1 (configuration not stated) the results were PvdQ inh 3.
O=C(Nc1ccc(Oc2ccc(C(=O)O)c(C(=O)O)c2)cc1)c1cccs1 was read as PHOSPHO1 block 32, IMP-1 inh 5.4*, VIM-2 inh 21*, Yeast superoxide 85, PvdQ inh -13, VIM-2 confirm 25*, TEM-1 counter -3 and IMP-1 inh conf 4.
For O=C(O)CCCN1C(=O)/C(=C/C=C/c2ccco2)SC1=S the results were PHOSPHO1 block 6, IMP-1 inh 10*, VIM-2 inh 7, Yeast superoxide 83, PvdQ inh -4, VIM-2 confirm -1, TEM-1 counter -4 and IMP-1 inh conf -3.
Cc1n[nH]c(C)c1N1C(=O)c2cccc3c(N4CCCCCC4)ccc(c23)C1=O was read as PHOSPHO1 block 18, IMP-1 inh 16*, VIM-2 inh 20*, Yeast superoxide 92, PvdQ inh 0, VIM-2 confirm 27*, TEM-1 counter 21* and IMP-1 inh conf 9.3*.
For Cn1cc(/C=C/c2cc[n+](C)cc2)c2cc(F)ccc21 the results were PHOSPHO1 block -12, IMP-1 inh 5.7*, VIM-2 inh 11*, Yeast superoxide 93, PvdQ inh 8, VIM-2 confirm 14*, TEM-1 counter 4.7* and IMP-1 inh conf 7.5*.
CN(C)c1ccc(/C=C(\C#N)C(=O)c2ccccc2)cc1 was read as PHOSPHO1 block 51, IMP-1 inh 6.2*, VIM-2 inh 5, Yeast superoxide 68, PvdQ inh -12, VIM-2 confirm 13*, TEM-1 counter 13* and IMP-1 inh conf 11*.
O=C1c2cccc3c(O)ccc(c23)C(=O)N1Cc1ccco1 was read as PHOSPHO1 block 0, IMP-1 inh 21*, VIM-2 inh 18*, PvdQ inh 20, VIM-2 confirm 31*, TEM-1 counter 38* and IMP-1 inh conf 28*.
For CSc1ncccc1C(=O)Nc1cccc(S(=O)(=O)N2CCCCC2)c1 the results were Yeast superoxide 107 and PvdQ inh -14.
For O=C(CCN1C(=O)/C(=C/c2ccc(Cl)cc2)SC1=S)NCCCn1ccnc1 the results were PHOSPHO1 block 37, IMP-1 inh 18*, VIM-2 inh 18*, Yeast superoxide 100, PvdQ inh -7, VIM-2 confirm 28*, TEM-1 counter 1.2* and IMP-1 inh conf 32*.
Screening O=C(NC1CCCC1)c1cc2c(=O)n3ccccc3nc2s1 returned Yeast superoxide 120 and PvdQ inh -17.
CCN1CCN(C2=CC3=CC(=C(C#N)C#N)CCC3CC2)CC1 (configuration not stated) was read as PHOSPHO1 block -4, IMP-1 inh 72*, VIM-2 inh 55*, PvdQ inh 6, VIM-2 confirm 62*, TEM-1 counter 67* and IMP-1 inh conf 58*.
Clc1cccc(-c2nn3c(Cn4cnc5ccccc54)nnc3s2)c1 was read as PHOSPHO1 block 52, IMP-1 inh -1, VIM-2 inh 1, Yeast superoxide 89 and PvdQ inh -16.
